# Bioassay records (PubChem BioAssay)
# Shown are actives, neighbours in structure and some others; about 12% of the full set was active somewhere.
# L major viab = Leishmania major promastigote growth inhibition, primary screen. 200,000 compounds, 9% hits. AID 1063, 2008. inhibition, % at 10 µM. Leishmania major promastigotes, resazurin fluorescence viability; in the data active = inhibition above about 50%;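 note: promastigotes grown with compound for 44 hours at 28 °C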
# RAM network inh = inhibitors of the yeast RAM network, primary screen, dse1pr::URA3 reporter, 5-FOA selection. S. cerevisiae dse1pr::URA3 reporter, 5-FOA growth OD615, 2 d; analog-sensitive cbk1-as2 kinase mutant strain. 190,000 compounds, 1.8% hits. AID 868, 2007. inhibition, % at 50 µM;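 active = inhibition above a set limit, 3 SD over mean compound inhibition, cut at about 8.4% in these data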;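 note: 0% = DMSO-only wells with no growth and 100% = 10 µM 1-NA-PP1 full growth; inhibition rescues growth on 5-FOA so higher OD means more RAM inhibition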
# ABCG2 block = ABCG2 efflux pump inhibitors, primary screen, multiplex with ABCB1, IgMXP3 cells, flow cytometry; Broad substrate specificity ATP-binding cassette transporter ABCG2 (Homo sapiens), Q9UNQ0; JC-1 efflux; 190,000 compounds, 0.1% hits; inhibition, % at 6.6 µM;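 active = inhibition above 80%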;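 note: 0% = DMSO and 100% = nicardipine control wells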
#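 Test system: ABCG2 IgMXP3 and barcoded ABCB1 CCRF-Adr cell mix; Schedule: cells with compound and JC-1, 10 min at 25 °C, rotating, no wash; Technique: flow cytometry of retained JC-1 fluorescence; Measure: % inhibition of efflux relative to nicardipine and DMSO; Controls: nicardipine high and DMSO low controls.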
# WT yeast gro inh = growth inhibition of WT strain, primary screen, mitochondrial fusion inhibitor project, WT and mutant strains, chemical genetic | AID 1362, 2008 | mitochondrial fusion phenotypic screen | inhibition, % at 10 µM | 190,000 compounds, 2.1% hits; in the data active = inhibition above about 58%; tested in S. cerevisiae
# ABCB1 block = ABCB1 efflux pump inhibitors, primary screen, cell-based, multiplex, flow cytometry, ABCG2 counter-screen. ATP-dependent translocase ABCB1 (Homo sapiens), P08183. CCRF-Adr cells, JC-1 efflux. inhibition, % at 6.6 µM. 190,000 compounds, 0.067% hits. AID 1326, 2008; in the data active = inhibition above about 40%;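 note: 0% = vehicle and 100% = reference inhibitor; higher value means more JC-1 retained so stronger ABCB1 efflux block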
# Starred values were filed as active, the others as inactive; . = no result shown.
SMILES,L major viab,RAM network inh,ABCG2 block,WT yeast gro inh,ABCB1 block
CCc1nc(Nc2ccncc2)c2oc3ccccc3c2n1,100*,0,1,9,0
Cc1cc(C)nc(SCc2nnc(SCc3ccccc3Cl)o2)n1,11,0,0,-5,0
O=C(/C=C/c1ccccc1[N+](=O)[O-])N1CCN(c2ccccc2F)CC1,-1,8.5*,7,0,0
O=C(/C=C/c1cccs1)Nc1ccncc1,3,3,-1,-7,0
COc1ccc(-c2nnc(NC(=O)c3ccc(S(=O)(=O)N4COCC4(C)C)cc3)o2)cc1,99*,5,-1,4,0
Cc1cc(Cl)c(S(=O)(=O)N2CCCCCC2)cc1OCC(=O)NC1CCCCC1,96*,2,22,24,1
CC1(C)C(=O)Nc2ccccc2N1C(=O)COc1cccnc1[N+](=O)[O-],7,1,2,.,0
NCc1oc(-c2ccccc2)cc1C(=O)O,-7,0,1,7,2
Cc1[nH]c2ccccc2c1/C=N/Nc1nc(N2CCCCC2)nc(N2CCCCC2)n1,77*,1,-3,56,0
C#CC[N+](C)(C)CCCCCCCC,-2,0,4,-1,0
N#C/C(=C\c1ccc(OCC(N)=O)cc1)c1ccccc1,58*,3,34,16,1
O=C(CN(Cc1ccc(F)cc1)C(=O)C1CSC(=O)C1)NC1CCCCC1 (stereo not given),98*,2,3,-1,1
Cc1cc([N+](=O)[O-])c2[nH]c(C(=O)N/N=C/c3ccccc3C(=O)O)c(-c3ccccc3)c2c1,-3,8.7*,-2,14,-1
Cc1cccc(NC(c2ccc(O)cc2)c2ccc3ccc(C)nc3c2O)n1 (stereo not given),-6,-1,-8,0,-1
N#Cc1nc(-c2ccc(OCc3ccccc3)cc2)oc1N1CCC(C(N)=O)CC1,11,8.6*,2,4,0
N#CC(C(=O)OC1CCCCC1)c1nc2ccccc2nc1N1CCCCC1 (stereo not given),54*,5,39,17,0
CCCS(=O)(=O)N1CCN=C1SCc1cccc(C)c1,7,-1,13,-6,1
CCCOC(=O)C1=C(C)NC2=C(C(=O)CC(C)(C)C2)C1c1ccc(N(C)C)cc1 (stereo not given),23,-1,37,-15,3
CN1C(=O)NC(NC(=O)c2cccs2)(C(F)(F)F)C1=O (stereo not given),-6,3,2,-1,1
Cc1ccc(NS(=O)(=O)c2cc(C(=O)NCCSc3ccc(C)cc3)ccc2C)cc1,100*,6,1,-4,0
CC(=O)c1ccc(-n2nnnc2SCC(=O)Nc2cccc(NC(=O)c3ccco3)c2)cc1,1,7,5,73*,0
CNC(=S)Nc1ccc(C23CC4CC(CC(C4)C2)C3)cc1,51*,1,5,68*,-2
CC1=C(C(=O)Nc2ccccc2)C(c2ccc3c(c2)OCO3)C2=C(CCCC2=O)N1 (stereo not given),0,0,1,1,-3
CC(C)C(=O)c1cc2c(cc1NC(=O)c1ccccc1)OCCO2,57*,4,1,-4,0
CC(=O)Nc1cccc(C(=O)/C=C/c2ccc(N(C)C)cc2)c1,7,1,0,25,1
SMILES,L major viab,RAM network inh,ABCG2 block,WT yeast gro inh,ABCB1 block
Clc1ccccc1CSc1cc2c(nn1)-c1ccccc1CC2,-1,10*,1,12,0
COC(=O)c1sc(-c2ccccc2)cc1NC(=O)c1ccc(OC)cc1,-5,8.7*,-9,4,0
Cc1cc(Cl)ccc1C(=O)C1CCCN(C(=O)c2cnsn2)C1 (stereo not given),-5,0,-4,22,-2
C[N+]1=C(/C=C/Nc2ccccc2Cl)C(C)(C)c2ccccc21,98*,2,-1,48,2
COc1ccc(C(=O)Nc2cc(C(C)=O)c(C)oc2=O)cc1,0,2,3,-17,0
CC1=C/C(=N\Nc2ccccc2[N+](=O)[O-])CC(C)(C)C1,40,6,7,64*,0
COc1ccc(CNC(=O)c2noc(C(C)C)c2[N+](=O)[O-])cc1,54*,0,9,-3,1
CCN(c1ccc(OCC(=O)OCC(=O)Nc2ccc(F)c(F)c2F)cc1)S(=O)(=O)c1ccccc1,47,3,-2,20,0
COc1ccc(C(=O)NC2CCCCCC2)cc1S(=O)(=O)N1CCCc2ccccc21,94*,6,38,33,1
O=C(Nc1ccc(F)cc1)N1CCN2C(=O)c3ccccc3C12c1ccccc1 (stereo not given),14,0,24,17,1
Cc1cc2nc(C)n(CCCNC(=O)Nc3ccc(F)cc3)c2cc1C,91*,-1,6,0,1
CCCn1c(=O)n(C)c(=O)c2c(SCC(=O)NCc3ccco3)nc(C3CC3)nc21,-7,5,5,-8,1
CC(C)(C)NCCCCOc1ccccc1F,100*,1,6,0,1
CCCN(CC1CC1)C(=O)COC(=O)c1ccc2c(c1)C(=O)N(c1ccc(OCC)cc1)C2=O,-10,11*,3,-11,1
CC(NC(=O)C1CCCN(C(=O)N(C)C)C1)c1ccccc1 (stereo not given),-3,1,7,-16,1
COc1ccc(CC(=O)Nc2cccc(-c3ccc4nnc(C)n4n3)c2)cc1OC,-2,2,0,0,0
CCCC(=O)Nc1sc2c(c1C(=O)Nc1ccccn1)CCCC2,11,0,7,-4,1
O=C(CN1C2=NCCCN2c2ccccc21)c1cccc(Br)c1,94*,1,0,1,0
COc1ccc(-c2c(C)nn(-c3ccccc3)c2N)cc1OC,6,1,5,-25,1
COc1cccc(NC(=O)Cn2cnc3sc(C)c(S(=O)(=O)N4CCCCC4)c3c2=O)c1,10,4,2,2,1
CN(C)c1nc(N/N=C/c2ccccc2O)nc(Nc2ccc(F)cc2)n1,84*,3,0,34,0
CC(OCC(O)CN(C)Cc1nc2ccccc2c(=O)[nH]1)c1ccc(Cl)cc1 (stereo not given),1,0,14,0,2
CC(C)(C)NC(=S)Nc1ccc(Nc2ccccc2)cc1,61*,4,0,73*,0
O=C(CSc1nnc(Nc2ccccc2)s1)Nc1cccc(S(=O)(=O)N2CCCCC2)c1,15,2,-9,-10,-1
Cc1ccc2[nH]c(=O)c(CN(CCc3ccccc3)Cc3nnnn3CC3CCCO3)cc2c1 (stereo not given),25,1,49,2,3
CCOC(=O)CSc1ccc(-c2nc3ccccc3[nH]2)cn1,17,1,19,7,1
